# SR-BI DiI-HDL act = enhances SR-BI lipid uptake from DiI-HDL; CHO ldlA[mSR-BI] cells, DiI-HDL uptake fluorescence, 3 h; 100 = double the neutral-control signal; activation, % at 12.5 µM; hit rate 0.096% among 320,000; AID 504775;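 active = mean replicate activation of at least 60% and every replicate at or above 60%; inconclusive = mean or all-replicate condition met, but not both; inactive = mean below 60% and not all replicates reaching 60%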;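 also: 0% = median plate neutral-control signal and 100% = twice that signal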
#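 Assay system: CHO ldlA[mSR-BI] cells, LDL receptor-null, SR-BI overexpressing; medium: Ham's F12 with 0.5% BSA, HEPES 25 mM, pH 7.4; also added: DiI-HDL 10 µg/mL; timing: 3 h uptake period with compound, 37 °C; signal: DiI fluorescence, bottom read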
# dFosB act-1 = activators of mouse delta FosB homodimer; activation, % at 25 µM; AID 493131; hit rate 0.99% among 340,000; P13346; purified delta FosB, TAMRA-CDK5 oligo fluorescence polarization; percent of positive-control signal above neutral wells;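 active = mean activation above about 17%, with every replicate also reaching it, limit read from the data, passing the limit was not always enough; inconclusive = only one of the two conditions met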
# Target sequence (P13346 whole entry, looked up): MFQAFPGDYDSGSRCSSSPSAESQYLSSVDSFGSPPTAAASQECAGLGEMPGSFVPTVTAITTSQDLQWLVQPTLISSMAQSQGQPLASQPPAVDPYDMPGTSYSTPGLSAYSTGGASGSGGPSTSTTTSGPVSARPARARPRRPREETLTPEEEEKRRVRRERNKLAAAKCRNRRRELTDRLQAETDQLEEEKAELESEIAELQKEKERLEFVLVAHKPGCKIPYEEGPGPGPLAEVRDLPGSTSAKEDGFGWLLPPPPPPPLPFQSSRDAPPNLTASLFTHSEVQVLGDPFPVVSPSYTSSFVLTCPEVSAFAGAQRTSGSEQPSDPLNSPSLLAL
# CAL PDZ FP-1 = inhibitors of human CAL PDZ peptide binding | purified CAL PDZ, TMR-peptide fluorescence polarization, 1 h | Q9HD26 | inhibition, % at 20 µM | hit rate 0.02% among 330,000;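 active = highest replicate inhibition of at least 40%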;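 also: plate controls were DMSO neutral control wells for no effect and unlabeled competitor peptide control wells for full effect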
#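 Control set: unlabelled peptide and DMSO controls / Material: purified CerCALP PDZ construct / Timing: 1 h incubation at room temperature before polarization reading / Doses: 20 µM, one dose / Detection: fluorescence polarization (mP)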
# CAL PDZ FP-2 = inhibitors of human CAL PDZ peptide binding; inhibition, % at 24.9 µM; purified CAL PDZ, TMR-peptide fluorescence polarization, 1 h; AID 602252; hit rate 0.92% among 300,000;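 active = mean inhibition of at least 30% with at least half of replicates also reaching 30%; inconclusive = no clear call, values can overlap the other calls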;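 also: 0% = DMSO neutral control and 100% = excess unlabeled competitor peptide PRC23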
# SR-BI DiI inh = inhibitors of mouse SR-BI mediated HDL lipid uptake | inhibition, % at 12.5 µM | hit rate 0.96% among 320,000 | ldlA[mSR-BI] CHO cells, DiI-HDL uptake fluorescence, 3 h | AID 488896 | Q61009;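 active = mean replicate inhibition of at least 70% and a set share of replicates each scoring 70 or more; inconclusive = meets just one of the two criteria; inactive = fails both criteria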;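 also: 0% = median of neutral control wells and 100% = median of positive control wells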
# dFosB act-2 = enhances mouse delta FosB homodimer binding to DNA | AID 588690 | shares compounds with dFosB act-1 | 2,400 tested, under 10 active | purified delta FosB, TAMRA-CDK5 oligo fluorescence polarization; normalised: neutral wells 0, positive control 100 | activation, % at 24.9 µM;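 active = highest replicate activation at or above 34% and every replicate reaching that threshold; inconclusive = meets only one of the two criteria; inactive = meets neither criterion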;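 also: higher polarization means more probe DNA bound by delta FosB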
# * = called active by the depositor; u = inconclusive; x = no result given. Only some compounds are listed: those with a hit (about 2.8% of all), similar ones and a draw of the others.
SMILES,SR-BI DiI-HDL act,dFosB act-1,CAL PDZ FP-1,CAL PDZ FP-2,SR-BI DiI inh,dFosB act-2
O=C(Cn1c(=O)cnc2ccccc21)N1CCN(S(=O)(=O)c2cccc([N+](=O)[O-])c2)CC1,29,4,-2,1,-29,x
CC(=O)c1ccc(C(=O)Nc2ccc3c(c2)C(=O)NC3=O)cc1,0,32*,-2,x,0,0
NC(=O)c1ccc(NC(=O)CNC(=O)c2sc3ccccc3c2Cl)cc1,-7,38*,0,-4,7,2
Cc1cc(C)c(S(=O)(=O)Nc2ccccc2C(=O)N2CCOCC2)c(C)c1,8,-5,-1,0,-8,x
O=C(NCC1CCCO1)c1ccc2c(=O)n(Cc3cccc(Br)c3)c(=S)[nH]c2c1 (stereo not drawn),-6,44*,0,9,6,-4
Cc1cccc(NC(=O)NNC(=O)c2cc(-c3ccccc3Cl)nc3ccccc23)c1,-17,20*,-2,x,17,0
CCc1nn(CC(=O)NCCc2ccc(S(N)(=O)=O)cc2)c(=O)c2cc3sccc3n12,x,-4,-1,-3,1,x
Cc1ccc(NC(=O)/C=C/c2ccc(Cl)cc2)nc1,-45,-4,-2,-1,45,x
Cc1ccc(C2(c3noc(CN4CCOCC4)n3)CCCC2)cc1,x,3,1,-1,x,x
O=C(Nc1ccc(C(F)(F)F)cc1Cl)c1ccc(Cn2cc(Br)cn2)o1,17,-16,-2,-3,-17,x
COc1ccc(CNc2nc3c(c(=O)[nH]c(=O)n3C)n2Cc2ccccc2C)cc1,-4,18*,2,-8,4,0
CS(=O)(=O)c1cccc(C(=O)OCC(=O)NC(=O)Nc2ccccc2F)c1,17,22*,0,x,-17,3
COCCNC(=O)CN(c1ccc(F)cc1)S(=O)(=O)c1ccc2c(c1)OCCO2,x,1,-3,-1,x,x
CCSc1ccc(C(=O)Nc2ccc(Br)cn2)cc1[N+](=O)[O-],-56,19*,0,39*,56,-7
O=C(N/N=C/c1cccnc1)c1cccc(NC(=O)c2cccc(Br)c2)c1,-16,45*,-2,-13,16,-1
COc1cccc(-c2sc3ccccc3c2-c2ccc(OCCN3CCCC3)cc2)c1,-34,6,-3,1,34,x
COc1ccc(Cl)cc1NC(=O)C1COc2ccccc2O1 (stereo not drawn),-20,2,-1,x,20,x
Cc1nn(-c2ccccc2)c(C)c1NC(=O)COC(=O)c1ccc(NC(=O)CC#N)cc1,-60,-8,-2,-2,60,x
O=C(Cc1nnc(NC(=O)c2ccccc2)s1)N/N=C/c1ccco1,-10,21*,0,4,10,4
Cc1cc(C)nc(NS(=O)(=O)c2ccc(N=Cc3c(C)[nH]n(-c4ccccc4)c3=O)cc2)n1,42,-7,-2,-4,-42,x
Cc1cc(/C=C2\SC(=S)N(Cc3ccco3)C2=O)c(C)n1-c1cccnc1,43,-11,0,-7,-43,x
Cc1ccc(CCNC(=O)c2cc(-c3ccncc3)nc3ccc(S(=O)(=O)N4CCOCC4)cc23)cc1,8,30*,-2,-2,-8,2
CC(=O)c1c(C)[nH]c(C(=O)OCC(=O)N2CCc3ccccc32)c1C,-41,29*,-2,-2,41,8
Cc1nc(SC(C)C(=O)c2c(N)n(C)c(=O)n(C)c2=O)c2c(C)c(C)sc2n1 (stereo not drawn),-1,-22,-5,-6,1,x
O=C(/C=C/c1ccccc1)Nc1ccc(Br)cn1,-32,23*,-1,-1,32,2
SMILES,SR-BI DiI-HDL act,dFosB act-1,CAL PDZ FP-1,CAL PDZ FP-2,SR-BI DiI inh,dFosB act-2
CCOc1cccc(/C=C2/NC(=O)N(CC(=O)Nc3cccc(C)c3)C2=O)c1O,-6,23*,0,-6,6,2
NC(=O)c1nc[nH]c1C(=O)Nc1cccc(NC(=O)c2cccc(C(F)(F)F)c2)c1,-11,27*,-1,-2,9,7
COC(=O)c1ccc2c(=O)n(Cc3ccc(C(=O)NCCCN4CCOCC4)cc3)c(=S)[nH]c2c1,-29,29*,-1,6,29,5
COc1cccc(C2CC(c3cccs3)=NN2C(=O)c2ccco2)c1O (stereo not drawn),6,-14,-2,-9,-6,x
COC(=O)C1=C(COc2ccccc2)NC(=O)NC1c1ccc(Br)cc1 (stereo not drawn),-45,35*,0,2,45,2
CN(C)C=Nc1ncc2c3ccccc3n(Cc3ccccc3)c2c1C#N,-43,2,0,x,43,x
COc1cc2c(cc1OC)-c1cc(Nc3ccc(F)cc3)nc(=O)n1CC2,-10,37*,-6,-1,10,3
Nc1c(S(=O)(=O)c2cccs2)c2nc3ccccc3nc2n1Cc1cccs1,12,26*,-1,-3,-12,0
Cc1c(N=Cc2c(O)n(C3CCCCC3)c(=O)[nH]c2=O)c(=O)n(-c2ccccc2)n1C,13,-13,-1,-3,-13,x
O=C(CCc1ccccc1)NNC(=O)COc1ccccc1Cl,x,-1,-1,x,x,x
COc1cccc(-c2cc(C(=O)Nc3cnn(Cc4ccccc4C)c3)no2)c1,-54,43*,x,1,54,1
CCOC(=O)N1CCC(NC(=O)C2CCN(C(=O)c3cc4sccc4n3CC)CC2)CC1,x,0,-1,-4,x,x
O=C(Cn1nc(C(=O)O)c2ccccc2c1=O)Nc1ccccc1C(F)(F)F,x,78*,-2,-1,x,4

# Assay outcomes as filed in PubChem BioAssay.
